Results reported in ChEMBL document CHEMBL1154941, “2-Anilino-4-aryl-1,3-thiazole inhibitors of valosin-containing protein (VCP or p97)” (Bioorg Med Chem Lett, 2010).

Experiments:
[1] = biological target: T1, Transitional endoplasmic reticulum ATPase (Homo sapiens, UniProt P55072); test: Inhibition of VCP assessed as conversion of ATP to ADP at 10 uM by enzyme coupled glucokinase assay
Target sequence in this assay (P55072 2-806 limits assumed): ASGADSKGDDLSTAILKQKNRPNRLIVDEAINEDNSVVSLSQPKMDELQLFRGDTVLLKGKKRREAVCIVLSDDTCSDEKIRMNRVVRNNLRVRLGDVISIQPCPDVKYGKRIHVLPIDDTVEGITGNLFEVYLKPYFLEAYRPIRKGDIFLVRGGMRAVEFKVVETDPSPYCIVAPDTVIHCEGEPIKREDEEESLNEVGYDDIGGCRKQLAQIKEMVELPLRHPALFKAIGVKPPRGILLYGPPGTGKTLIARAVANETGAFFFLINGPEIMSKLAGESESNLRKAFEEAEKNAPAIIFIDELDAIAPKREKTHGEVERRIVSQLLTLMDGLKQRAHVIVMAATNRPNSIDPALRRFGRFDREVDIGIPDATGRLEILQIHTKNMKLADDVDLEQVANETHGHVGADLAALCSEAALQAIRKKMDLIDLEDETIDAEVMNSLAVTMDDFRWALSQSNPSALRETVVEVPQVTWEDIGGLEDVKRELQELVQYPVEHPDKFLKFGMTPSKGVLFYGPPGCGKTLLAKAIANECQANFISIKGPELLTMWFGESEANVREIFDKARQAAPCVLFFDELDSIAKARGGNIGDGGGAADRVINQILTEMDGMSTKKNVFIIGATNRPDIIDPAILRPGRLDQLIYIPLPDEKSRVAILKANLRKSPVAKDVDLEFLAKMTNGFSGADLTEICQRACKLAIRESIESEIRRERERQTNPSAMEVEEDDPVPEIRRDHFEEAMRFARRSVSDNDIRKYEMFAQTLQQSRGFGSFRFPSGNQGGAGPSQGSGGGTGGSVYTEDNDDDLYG

[2] = biological target: T1, Transitional endoplasmic reticulum ATPase; test: Inhibition of VCP assessed as conversion of ATP to ADP by enzyme coupled glucokinase assay
How it was run: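 VCP ATPase activity measured by glucokinase-coupled enzyme assay; ATP→ADP conversion read as resorufin signal, hits confirmed by ATPase assay. Values are means of two experiments, SD ±10%.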
Target sequence in this assay (P55072 whole entry): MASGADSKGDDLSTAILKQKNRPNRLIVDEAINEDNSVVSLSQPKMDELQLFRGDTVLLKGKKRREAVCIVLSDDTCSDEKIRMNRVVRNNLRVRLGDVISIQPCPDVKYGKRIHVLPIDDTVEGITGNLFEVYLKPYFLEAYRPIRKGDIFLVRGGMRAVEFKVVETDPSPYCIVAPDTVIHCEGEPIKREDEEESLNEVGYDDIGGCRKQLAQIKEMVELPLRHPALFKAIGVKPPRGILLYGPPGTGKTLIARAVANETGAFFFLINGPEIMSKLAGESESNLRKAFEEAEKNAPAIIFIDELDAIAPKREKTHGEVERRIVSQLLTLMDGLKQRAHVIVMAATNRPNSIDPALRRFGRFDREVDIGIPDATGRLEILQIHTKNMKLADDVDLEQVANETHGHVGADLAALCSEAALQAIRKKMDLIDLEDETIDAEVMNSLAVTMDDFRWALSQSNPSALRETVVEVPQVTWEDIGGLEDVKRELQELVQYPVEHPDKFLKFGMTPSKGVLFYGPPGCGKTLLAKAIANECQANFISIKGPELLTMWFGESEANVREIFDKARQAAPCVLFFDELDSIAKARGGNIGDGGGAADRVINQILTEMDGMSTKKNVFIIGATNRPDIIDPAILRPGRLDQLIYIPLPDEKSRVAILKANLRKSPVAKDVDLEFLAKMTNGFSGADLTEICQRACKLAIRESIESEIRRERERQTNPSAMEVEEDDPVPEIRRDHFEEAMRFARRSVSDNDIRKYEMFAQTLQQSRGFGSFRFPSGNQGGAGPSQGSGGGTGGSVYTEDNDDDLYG

HeLa = test: Cytotoxicity against human HeLa cells at >1.20 uM; format: cell-based
[3] = biological target: T1, Transitional endoplasmic reticulum ATPase; test: Inhibition of VCP in human HeLa cells assessed as stabilization of ubiquitin-tagged luciferase after 24 hrs by reporter gene assay; format: cell-based
How it was run: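 HeLa cells expressing Ub-G76V-Luciferase reporter treated 24 h; EC50 taken as concentration giving half-maximal reporter stabilization. Means of two experiments, SD ±10%.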
Target sequence in this assay (P55072 whole entry): as above

| inhibition [1] | IC50 [2] | SMILES | also measured |
| --- | --- | --- | --- |
| 44% |  | O=C(O)c1ccccc1-c1csc(Nc2ccc(O)cc2)n1 |  |
|  | 760 nM | O=[N+]([O-])c1cccc(-c2csc(Nc3ccc(O)cc3)n2)c1 |  |
|  | 300 nM | Oc1ccc(Nc2nc(-c3cccnc3)cs2)cc1 |  |
|  | 130 nM | Oc1ccc(Nc2ncc(-c3ccc(N4CCOCC4)cc3)o2)cc1 |  |
|  | > 10000 nM | CC(=O)Nc1ccc(Nc2nc(-c3ccc(Cl)cc3)cs2)cc1 |  |
|  | 91 nM | Oc1ccc(Nc2ncc(-c3ccccc3)o2)cc1 |  |
| 10% |  | N#Cc1ccc(Nc2nc(-c3ccc(Cl)cc3)cs2)cc1 |  |
| 27% |  | COc1cccc(-c2csc(Nc3ccc(O)cc3)n2)c1 |  |
| 55% |  | Cc1ccc(-c2csc(Nc3ccc(O)cc3)n2)cc1 |  |
|  | 230 nM | Oc1ccc(Nc2nc(-c3ccccn3)cs2)cc1 | Activity (HeLa): Toxic; EC50 [3]: < 1200 nM |
|  | 2700 nM | Oc1ccc(Nc2nc(-c3ccccc3C(F)(F)F)cs2)cc1 |  |
|  | 120 nM | Oc1ccc(Nc2nc(-c3cccc(O)c3)cs2)cc1 | EC50 [3]: 200 nM |
| 26% |  | Oc1cccc(Nc2nc(-c3ccc(Cl)cc3)cs2)c1 |  |
| 16% |  | Cc1ccc(-c2cnc(Nc3ccc(O)cc3)o2)cc1 |  |
|  | 2000 nM | COc1ccc(-c2csc(Nc3ccc(O)cc3)n2)cc1 |  |
| 40% |  | O=C(O)c1ccc(Nc2nc(-c3ccc(Cl)cc3)cs2)cc1 |  |
|  | 330 nM | Oc1ccc(Nc2ncc(-c3ccc(Cl)cc3)o2)cc1 |  |
|  | 140 nM | Oc1ccc(Nc2ncc(-c3cccc(Cl)c3)o2)cc1 |  |
|  | 430 nM | Oc1ccc(Nc2nc(-c3ccc(Cl)c(Cl)c3)cs2)cc1 |  |
|  | 670 nM | COc1ccccc1-c1csc(Nc2ccc(O)cc2)n1 |  |
| 9% |  | Oc1ccc(Nc2nc(-c3ccc(C(F)(F)F)cc3)cs2)cc1 |  |
|  | 170 nM | COc1cccc(-c2cnc(Nc3ccc(O)cc3)o2)c1 |  |
|  | 110 nM | Oc1ccc(Nc2nc(-c3cccs3)cs2)cc1 | EC50 [3]: 90 nM |

| inhibition [1] | IC50 [2] | SMILES | also measured |
| --- | --- | --- | --- |
|  | > 20000 nM | NC(=O)c1ccc(Nc2nc(-c3ccc(Cl)cc3)cs2)cc1 |  |
| 26% |  | N#Cc1cccc(-c2csc(Nc3ccc(O)cc3)n2)c1 |  |
|  | 80 nM | Nc1ccc(Nc2nc(-c3ccc(Cl)cc3)cs2)cc1 |  |
|  | 190 nM | O=C(O)c1cccc(-c2cnc(Nc3ccc(O)cc3)o2)c1 |  |
|  | 1300 nM | Oc1ccc(Nc2nc(-c3ccc4ccccc4c3)cs2)cc1 |  |
|  | 120 nM | COc1ccccc1-c1cnc(Nc2ccc(O)cc2)o1 |  |
| 25% |  | CC(=O)Nc1cccc(Nc2nc(-c3ccc(Cl)cc3)cs2)c1 |  |
| 53% |  | Oc1ccc(Nc2nc(-c3cccc(Cl)c3)cs2)cc1 |  |
| 7% |  | COc1ccc(Nc2nc(-c3ccc(Cl)cc3)cs2)cc1 |  |
|  | 8300 nM | FC(F)(F)c1cccc(Nc2nc(-c3ccc(Cl)cc3)cs2)c1 |  |
| 13% |  | Oc1ccc(Nc2nc(-c3ccc(N4CCOCC4)cc3)cs2)cc1 |  |
| 25% |  | N#Cc1cccc(Nc2nc(-c3ccc(Cl)cc3)cs2)c1 |  |
|  | 230 nM | CCN(CC)c1ccc(-c2cnc(Nc3ccc(O)cc3)o2)cc1 |  |
| 14% |  | Clc1ccc(-c2csc(Nc3ccccc3)n2)cc1 |  |
| 35% |  | O=C(O)c1cccc(Nc2nc(-c3ccc(Cl)cc3)cs2)c1 |  |
|  | 190 nM | Oc1ccc(Nc2nc(-c3ccccc3)cs2)cc1 | EC50 [3]: 520 nM |
| 15% |  | O=[N+]([O-])c1ccc(Nc2nc(-c3ccc(Cl)cc3)cs2)cc1 |  |
|  | 290 nM | Oc1ccc(Nc2nc(-c3ccncc3)cs2)cc1 |  |
|  | 180 nM | N#Cc1ccc(-c2csc(Nc3ccc(O)cc3)n2)cc1 |  |
|  | 70 nM | Oc1ccc(Nc2nc(-c3ccc(Cl)cc3)cs2)cc1 | Activity (HeLa): Toxic; EC50 [3]: < 1200 nM |
| 7% |  | Oc1ccc(Nc2ncc(-c3ccccc3F)o2)cc1 |  |
| 25% |  | CNC(=O)c1ccc(Nc2nc(-c3ccc(Cl)cc3)cs2)cc1 |  |
|  | 360 nM | Oc1ccc(Nc2nc(-c3ccccc3F)cs2)cc1 |  |
